From ChEMBL document CHEMBL1250524, “Novel imidazoline compounds as partial or full agonists of D2-like dopamine receptors inspired by I2-imidazoline binding sites ligand 2-BFI” (Bioorg Med Chem, 2010)
pEC50, pKd, pKi: −log10 of the molar value.

Legend:
[1] = Displacement of [3H]YM-09-151-2 from D2-like receptor in pig striatal membrane; format: cell membranes, Sus scrofa, Striatum
Outline: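 Pig striatal membranes (about 200 µg protein) in Tris–HCl pH 7.4 with protease inhibitors, incubated to equilibrium (60 min, 30 °C) with 0.3 nM [3H]YM-09-151-2 and at least six compound concentrations. Nonspecific binding defined with 2.5 mM dopamine. Filtration, scintillation counting. IC50 converted to Ki by Cheng–Prusoff; 3–5 experiments in triplicate. Radioligand Kd 0.40 nM.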

[2] = Displacement of [3H]2BFI from I2 imidazoline binding site in rat brain membrane; format: cell membranes
Outline: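 Rat whole-brain membranes (about 300 µg protein) incubated to equilibrium (30 min, room temperature) with 1 nM [3H]2-BFI and increasing compound concentrations in 50 mM Tris–HCl, 1 mM MgCl2, pH 7.4. Nonspecific binding defined with 10 µM BU224. Filtration, scintillation counting. At least six concentrations; IC50 converted to Ki by Cheng–Prusoff; 3–5 experiments in triplicate.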

[3] = biological target: T1, Adrenergic receptor alpha-2 (Rattus norvegicus, UniProt P22086+P19328+P22909); assay: Displacement of [3H]RX821002 from alpha2 adrenergic receptor in rat brain membrane; format: cell membranes
T1 sequence (P22086 whole entry): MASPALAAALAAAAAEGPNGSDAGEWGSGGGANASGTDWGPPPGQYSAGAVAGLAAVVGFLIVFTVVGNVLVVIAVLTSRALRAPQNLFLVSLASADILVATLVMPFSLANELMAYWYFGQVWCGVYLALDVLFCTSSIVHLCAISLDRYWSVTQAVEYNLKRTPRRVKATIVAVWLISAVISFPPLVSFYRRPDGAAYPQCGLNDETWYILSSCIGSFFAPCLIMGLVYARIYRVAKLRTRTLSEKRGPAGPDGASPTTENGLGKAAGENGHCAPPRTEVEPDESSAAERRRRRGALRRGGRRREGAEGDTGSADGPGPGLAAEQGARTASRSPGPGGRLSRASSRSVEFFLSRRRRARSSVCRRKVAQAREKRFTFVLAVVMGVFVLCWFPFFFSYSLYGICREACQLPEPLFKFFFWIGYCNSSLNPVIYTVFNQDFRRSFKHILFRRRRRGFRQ
T1 sequence (P19328 whole entry): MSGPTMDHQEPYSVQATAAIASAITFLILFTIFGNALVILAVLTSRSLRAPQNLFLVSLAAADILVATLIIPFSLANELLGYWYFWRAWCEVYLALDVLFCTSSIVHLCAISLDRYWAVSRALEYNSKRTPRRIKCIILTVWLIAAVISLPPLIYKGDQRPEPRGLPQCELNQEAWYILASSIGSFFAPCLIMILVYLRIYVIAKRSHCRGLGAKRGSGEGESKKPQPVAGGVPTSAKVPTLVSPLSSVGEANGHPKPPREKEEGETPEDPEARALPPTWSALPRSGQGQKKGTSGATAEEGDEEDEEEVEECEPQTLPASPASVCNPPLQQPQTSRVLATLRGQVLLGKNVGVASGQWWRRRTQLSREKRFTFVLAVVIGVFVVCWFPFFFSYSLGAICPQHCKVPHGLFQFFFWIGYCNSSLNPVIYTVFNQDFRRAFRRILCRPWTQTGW
T1 sequence (P22909 whole entry): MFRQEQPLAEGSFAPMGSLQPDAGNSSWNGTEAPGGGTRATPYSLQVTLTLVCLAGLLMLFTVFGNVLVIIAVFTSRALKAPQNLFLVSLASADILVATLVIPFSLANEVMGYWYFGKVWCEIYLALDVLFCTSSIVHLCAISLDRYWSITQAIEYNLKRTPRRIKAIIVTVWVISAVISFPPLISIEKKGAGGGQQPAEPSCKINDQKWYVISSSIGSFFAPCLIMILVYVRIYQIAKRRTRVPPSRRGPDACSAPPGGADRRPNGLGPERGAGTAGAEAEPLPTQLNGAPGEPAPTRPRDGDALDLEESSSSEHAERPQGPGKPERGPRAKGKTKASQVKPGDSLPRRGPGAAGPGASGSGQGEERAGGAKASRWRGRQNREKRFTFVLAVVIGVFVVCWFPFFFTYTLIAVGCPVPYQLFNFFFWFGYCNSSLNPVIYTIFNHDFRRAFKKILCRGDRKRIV

[4] = Agonist activity at D2-like receptor in pig striatal membrane assessed as [35S]GTPgammaS binding; format: functional, cell membranes, Sus scrofa, Striatum
Outline: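 Porcine striatal membranes incubated 60 min at 30 °C in 50 mM Tris–HCl pH 7.4 with GDP, 5 mM MgCl2, 0.1 mM EDTA, 0.2 mM EGTA, 0.2 mM DTT, 150 mM NaCl, 0.2 nM [35S]GTPγS and six compound concentrations. Nonspecific binding defined with unlabeled GTPγS. Filtration, scintillation counting. EC50 by nonlinear regression, three independent experiments. Intrinsic activity set relative to dopamine %Emax = 1.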

Rattus norvegicus [5] = assay: Anxiolytic-like activity in Wistar rat assessed as rearing activity at 0.0149 uM/kg, icv by open field test; format: functional
Outline: (§1)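 Male Wistar rats (200–225 g, 8 per group) given ip zolazepam/tiletamine anaesthesia before a cannula was implanted in the right lateral ventricle. Compound given icv at 0.0149 µM/kg; controls received physiological solution. Open field with two photocell rows: lower-row breaks counted as ambulatory episodes, upper-row breaks as rearing. Read-out is the % of episodes in the central area, mean ± SE.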

Rattus norvegicus [6] = assay: Anxiolytic-like activity in Wistar rat assessed as ambulatory activity at 0.0149 uM/kg, icv by open field test; format: functional; outline: as §1
[7] = Displacement of [3H]SCH23390 from dopamine D1-like receptor pig striatal membrane

Row | SMILES | pKi [1] | pKi [2] | Ki [3] [µM] | pEC50 [4] | Activity (Rattus norvegicus [5]) [%] | Activity (Rattus norvegicus [6]) [%] | pKd [7]
1 | Oc1ccc2oc(C3=NCCN3)cc2c1 | < 4.00 | 7.06 | 2.95 | – | – | – | –
2 | CN1CCN=C1c1cc2cc(O)ccc2o1 | < 4.00 | – | – | – | – | – | –
3 | CCN1CCN=C1c1cc2cc(O)ccc2o1 | < 4.00 | < 4.00 | 25.5 | – | – | – | –
4 | CCCN1CCN=C1c1cc2cc(O)ccc2o1 | 4.80 | 6.15 | 3.64 | – | – | – | –
5 | Oc1ccc2cc(C3=NCCN3)oc2c1 | 4.84 | 7.12 | 11 | 5.24 | – | – | –
6 | CCCN1CCN=C1c1cc2ccc(O)cc2o1 | 4.86 | 5.68 | 1.92 | 4.88 | – | – | –
7 | Oc1cc2cc(C3=NCCN3)oc2cc1O | < 4.00 | 5.24 | 24.21 | – | – | – | –
8 | CCCN1CCN=C1c1cc2cc(O)c(O)cc2o1 | < 4.00 | 4.55 | 10.16 | – | – | – | –
9 | Oc1ccc2oc(C3=NCCN3Cc3ccccc3)cc2c1 | 5.30 | 5.96 | 4.39 | 5.20 | – | – | –
10 | Oc1ccc2cc(C3=NCCN3Cc3ccccc3)oc2c1 | 5.25 | 5.24 | 2.08 | 5.24 | 2 | 6.3 | –
11 | Oc1cc2cc(C3=NCCN3Cc3ccccc3)oc2cc1O | 4.73 | 4.98 | 4.43 | 4.92 | – | – | –
12 | c1ccc2oc(C3=NCCN3)cc2c1 | 4.33 | 8.47 | – | 4.42 | – | – | –
13 | NCCc1ccc(O)c(O)c1 [DOPAMINE] | 5.41 | – | – | 5.32 | – | – | 8.88
14 | N[C@@H](Cc1ccc(O)c(O)c1)C(=O)O [LEVODOPA] | – | – | – | – | 2 | 5.7 | –
